Experimental data: ChEMBL document CHEMBL1153904, “FR290581, a novel sordarin derivative: synthesis and antifungal activity” (Bioorg Med Chem Lett, 2009)
≈ marks a conversion by molar mass, not a printed value.

Columns and labels:
Candida albicans [1] = experiment: Antifungal activity against fluconazole-resistant Candida albicans 22009; assay type: functional
Cryptococcus neoformans = experiment: Antifungal activity against Cryptococcus neoformans TIMM 0354; assay type: functional
In short: (§1)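 Read-out is the minimum inhibitory concentration, in µg/mL.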

Nakaseomyces glabratus = experiment: Antifungal activity against Candida glabrata ATCC 90030; assay type: functional; in short: as §1
Candida albicans [2] = experiment: Antifungal activity against Candida albicans ATCC 90028; assay type: functional
Aspergillus fumigatus = experiment: Antifungal activity against Aspergillus fumigatus ATCC 204305; assay type: functional; in short: as §1
Candida parapsilosis = experiment: Antifungal activity against Candida parapsilosis ATCC 22019; assay type: functional; conditions: Lodderomyces parapsilosis; in short: as §1
Candida tropicalis = experiment: Antifungal activity against Candida tropicalis 21005; assay type: functional; in short: as §1
Candida albicans [3] = experiment: Antifungal activity against Candida albicans FP633 in po dosed ICR mouse assessed as kidney burden per gram of tissue at 20 mg/kg, po after 24 hrs of inoculation; assay type: functional
In short: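 Mouse systemic C. albicans infection, oral dosing, n = 5 per group. Kidney fungal burden was read as log cfu per g kidney at 24 h after inoculation and expressed as the change relative to the 0 h control. Significance was tested against the 0 h control by Dunnett comparison.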

Candida albicans [4] = experiment: Antifungal activity against Candida albicans […] in ICR mouse serum drug administered po twice a day; assay type: functional
In short: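 MIC measured in mouse serum, in µg/mL.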

[5] = Cmax in mouse at 2 mg/kg, po; assay type: ADME, organism-based; set-up: dose 2 mg/kg, route oral; conditions: in vivo
In short: (§2)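 Mice received a single oral dose of 2 mg/kg. Cmax is reported in µg/mL and half-life in hours.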

[6] = Half life in mouse at 2 mg/kg, po; assay type: ADME, organism-based; set-up: dose 2 mg/kg, route oral; conditions: in vivo; in short: as §2
Candida albicans [7] = experiment: Antifungal activity against Candida albicans FP633 in po dosed ICR mouse candidiasis model treated after 1 hr post infection for 4 days; assay type: functional
In short: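 ED50 (mg/kg) determined in a mouse systemic candidiasis model, with compound given orally.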

Structure (SMILES)	MIC (Candida albicans [1]) [µg/mL]	MIC (Cryptococcus neoformans) [µg/mL]	MIC (Nakaseomyces glabratus) [µg/mL]	MIC (Candida albicans [2]) [µg/mL]	MIC (Aspergillus fumigatus) [µg/mL]	MIC (Candida parapsilosis) [µg/mL]	MIC (Candida tropicalis) [µg/mL]	deltalog10CFU (Candida albicans [3])	MIC (Candida albicans [4]) [µg/mL]	Cmax [5] [ng/mL]	half-life [6] [min]	ED50 (Candida albicans [7]) [mg/kg]
OC(Cn1cncn1)(Cn1cncn1)c1ccc(F)cc1F [FLUCONAZOLE]	128 (≈ 418 µM)	0.25 (≈ 0.816 µM)	16 (≈ 52.2 µM)	0.125 (≈ 0.408 µM)	> 128	1 (≈ 3.27 µM)	0.25 (≈ 0.816 µM)	-0.19				
CO[C@H]1[C@@H](O)[C@H](O)[C@H](OC[C@@]23C[C@@H]4[C@H](C)CC[C@H]4[C@@]4(C=O)CC2C=C(C(C)C)[C@@]34C(=O)O)O[C@@H]1C [SORDARIN]	64 (≈ 130 µM)	> 128	64 (≈ 130 µM)	32 (≈ 65 µM)	> 128	> 128	64 (≈ 130 µM)		32 (≈ 65 µM)	20	19.8	> 40
CCCC[C@@H]1C[C@H](C23C[C@@H]4[C@H](C)CC[C@H]4[C@@]4(C=O)CC2C=C(C(C)C)[C@@]34C(=O)O)O[C@H]1CN1CCC(N2C[C@@H](C)O[C@@H](C)C2)CC1	0.5 (≈ 0.783 µM)	4 (≈ 6.26 µM)	1 (≈ 1.57 µM)	0.5 (≈ 0.783 µM)	128 (≈ 200 µM)	8 (≈ 12.5 µM)	0.5 (≈ 0.783 µM)	-1.09	0.25 (≈ 0.391 µM)	1000	204	2
